Assay outcomes deposited in PubChem by several laboratories.
A selection: hits, their analogues and other compounds. The true share with any hit is near 4%.
DAGLB inhibitor – diacylglycerol lipase beta (human) inhibition; 0.059% of 340,000 active; AID 504411; Q8NCG7; inhibition, % at 5.17 µM; HEK293T DAGLB membrane lysate, EnzChek fluorogenic substrate; in the data active = inhibition above about 34%
TAAR1 ag – human TAAR1 agonism; Q96RJ0; activation, % at 3 µM; CHO RD-HGA16 TAAR1, Fluo-8 calcium fluorescence; vehicle wells 0%, saturating PEA agonist 100%; 0.99% of 360,000 active;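 active = activation above the mean activation of all test compounds in the run plus 3 SD, cut at about 38% in these data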
Target sequence (Q96RJ0 whole entry, looked up): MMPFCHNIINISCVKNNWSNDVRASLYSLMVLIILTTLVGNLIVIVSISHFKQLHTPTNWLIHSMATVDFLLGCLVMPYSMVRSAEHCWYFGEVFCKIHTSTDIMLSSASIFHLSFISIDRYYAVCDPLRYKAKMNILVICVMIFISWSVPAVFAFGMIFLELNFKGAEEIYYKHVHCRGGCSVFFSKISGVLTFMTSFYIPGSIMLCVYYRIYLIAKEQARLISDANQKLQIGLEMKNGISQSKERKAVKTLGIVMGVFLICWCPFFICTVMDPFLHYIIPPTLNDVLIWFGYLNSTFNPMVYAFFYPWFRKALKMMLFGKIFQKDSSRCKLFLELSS
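Assay system: CHO-derived RD-HGA16 cells with stable Gα16 and human TAAR1; timing: 17-24 h seeding, 75 min 37 °C dye, 30 min RT; read-out: % activation from peak over basal fluorescence ratio, DMSO-to-PEA scaled; measured by: kinetic Fluo-8 calcium fluorescence; benchmarks: low control DMSO, high control PEA (EC100); doses: 3 µM single concentration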
GPR7 antagonist – human neuropeptides B/W receptor 1 antagonism. inhibition, % at 4.4 µM. P48145. 1.1% of 290,000 active. GPR7-expressing cells, fluorescence antagonist assay; in the data active = inhibition above about 16%, passing the limit was not always enough;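 note: cells stimulated with the agonist NPW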
TAAR1 antag – human TAAR1 antagonism; Q96RJ0; CHO RD-HGA16 TAAR1, Fluo-8 calcium fluorescence, antagonist; inhibition, % at 3 µM; 1.5% of 360,000 active; AID 624466;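 active = inhibition above a per-plate cutoff, the mean inhibition of test compounds on that plate plus 3 SD, cut at about 49% in these data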
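Test system – hTAAR1-expressing CHO RD-HGA16 cells, Gα16-coupled · Also added – β-PEA at EC80 concentration, post-compound challenge · Compound – 3 µM, single point · Incubation – dye loading 75 min at 37 °C, then 30 min room temperature · Measured by – Fluo-8 intracellular calcium dye fluorescence, real-time kinetic reads · Benchmarks – vehicle and agonist controls · Replicates – singlicate, one well per test compound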
MPTP block – blocks calcium-induced mitochondrial swelling | isolated mouse mitochondria, Ca2+ swelling absorbance, 30 min | inhibition, % at 10 µM | 1.4% of 360,000 active;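 active = inhibition of 50% or more, scaled per plate between neutral and stimulator controls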
TAAR1 ag conf – confirmation of human TAAR1 agonists; shares compounds with TAAR1 ag; CHO RD-HGA16 TAAR1, Fluo-8 calcium fluorescence; scaled: DMSO 0%, maximal phenethylamine 100%; activation, % at 3 µM; 82% of 2,400 active; AID 651783;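 active = activation above a cutoff set at the run's mean compound activation plus 3 SD, cut at about 39% in these data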
Ga16 nonsel ag – nonselective agonism, TAAR1 counter-screen. shares compounds with TAAR1 ag. CHO-Ga16 parental, Fluo-8 calcium fluorescence; normalized to maximal ATP response, DMSO zero. activation, % at 3 µM. 50% of 2,400 active. AID 651787;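 active = activation above the run cutoff, the mean activation over all tested wells plus 3 SD, cut at about 12% in these data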
TAAR1 desensitize – human TAAR1 agonist that also desensitizes the receptor | shares compounds with TAAR1 ag | CHO RD-HGA16 hTAAR1, Fluo-8 calcium, beta-PEA response inhibition | 46% of 2,400 active | inhibition, % at 3 µM;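 active = inhibition above the run cutoff, the mean inhibition of all test compounds plus 3 SD, cut at about 49% in these data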;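 note: beta-PEA stimulus applied at its EC80; loss of beta-PEA calcium signal after compound pretreatment read as receptor desensitization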
Ga16 nonsel ant – counter-screen for TAAR1 agonists: nonselective Ga16 antagonists; 39% of 2,400 active; shares compounds with TAAR1 ag; inhibition, % at 3 µM; CHO-Ga16 ATP-induced calcium, Fluo-8 fluorescence;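 active = inhibition above the plate's mean compound inhibition plus 3 SD, computed per plate, cut at about 22% in these data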
Each line names hits and unclear results; the compound was inactive in the other large screens (follow-up assays come after a bar, where shown).

O=C(/C=C/c1cccc([N+](=O)[O-])c1)NCc1ccccc1	none
O=C(CCN1CCc2ccccc2CC1)c1ccc2c(c1)OCCO2	TAAR1 ag 92.2, TAAR1 antag 84.8 | TAAR1 ag conf 115.3 | Ga16 nonsel ag inactive | TAAR1 desensitize 97.4 | Ga16 nonsel ant inactive
Fc1ccccc1-c1nc(-c2ccccc2)no1	none
C=CCN=C1NC(c2ccccc2C(F)(F)F)C(C(=O)OC)=C(C)N1Cc1ccccc1C(F)(F)F (centres undefined)	none (no result: DAGLB inhibitor, GPR7 antagonist, MPTP block)
COc1ccc(-c2nc(SCC(=O)NC3CCCC3)c(-c3ccc(OC)cc3)[nH]2)cc1	none
CC1NC(C)c2c(ccc3ccccc23)O1 (centres undefined)	none (no result: TAAR1 ag, GPR7 antagonist, TAAR1 antag) | Ga16 nonsel ag inactive | Ga16 nonsel ant inactive
c1ccc(N/N=C(\Cc2ncc[nH]2)c2ccccc2)cc1	none (no result: TAAR1 ag, TAAR1 antag) | Ga16 nonsel ag inactive | Ga16 nonsel ant inactive
O=C(C1CCCN(S(=O)(=O)c2cccc3nsnc23)C1)N1CCc2ccccc2C1 (centres undefined)	TAAR1 ag 47 | TAAR1 ag conf 54 | Ga16 nonsel ag inactive | TAAR1 desensitize inactive | Ga16 nonsel ant 23
CC1(C)OC2CC3C4CCC5=CC(=O)C=CC5(C)C4(F)C(O)CC3(C)C2(C(=O)CO)O1 (centres undefined)	none (no result: DAGLB inhibitor, GPR7 antagonist)
C=CCn1c(=O)[nH]c2nc3cc(N=CN(C)C)c(C)cc3nc2c1=O	TAAR1 ag 90 | TAAR1 ag conf inactive | Ga16 nonsel ag 45 | TAAR1 desensitize inactive | Ga16 nonsel ant 23
N/C(Cc1cccc2ccccc12)=N\OC(=O)COc1ccccc1	TAAR1 ag 53.9 | TAAR1 ag conf 61.2 | Ga16 nonsel ag inactive | TAAR1 desensitize inactive | Ga16 nonsel ant inactive
O=C(Nc1ccncc1)Nc1cccc(F)c1	TAAR1 ag 92 | TAAR1 ag conf 104 | Ga16 nonsel ag 12 | TAAR1 desensitize 84 | Ga16 nonsel ant inactive
Cc1cc(/C=C2/SC(=O)NC2=O)c(C)n1-c1ccc(N2CCOCC2)cc1	TAAR1 ag 54 | TAAR1 ag conf 60 | Ga16 nonsel ag 38 | TAAR1 desensitize inactive | Ga16 nonsel ant 24
c1ccc2c(C[C@@H]3CNCCN3CCCCC3CCCCC3)cccc2c1	none (no result: GPR7 antagonist)
Cc1cccc(NC(=O)Nc2ccncc2)c1	TAAR1 ag 53 | TAAR1 ag conf 77 | Ga16 nonsel ag inactive | TAAR1 desensitize inactive | Ga16 nonsel ant inactive
C[C@]12Cc3ccccc3C1CC1=N[C@@H](c3ccc(C(F)(F)F)cc3)O[C@@]13C[C@@H]2C(=O)N3C1CCN(Cc2ccccc2)CC1 (some centres undefined)	none (no result: DAGLB inhibitor, GPR7 antagonist, MPTP block)
O=C(NCCc1ccccc1)C(c1ccncc1)N(C(=O)c1csnn1)C1CC1 (centres undefined)	TAAR1 ag 83, TAAR1 antag 49 | TAAR1 ag conf 91 | Ga16 nonsel ag inactive | TAAR1 desensitize 68 | Ga16 nonsel ant inactive
C=CCc1c(C)[nH]c(=O)[nH]c1=O	TAAR1 ag 72 | TAAR1 ag conf inactive | Ga16 nonsel ag inactive | TAAR1 desensitize inactive | Ga16 nonsel ant inactive
CCOc1ccc(NS(=O)(=O)c2ccc(C(=O)N3CC(C)OC(C)C3)cc2)cc1 (centres undefined)	TAAR1 ag 130, TAAR1 antag 79 (no result: GPR7 antagonist) | TAAR1 ag conf 119 | Ga16 nonsel ag 91 | TAAR1 desensitize 79 | Ga16 nonsel ant 40
CCC(C)(C(=O)NC1CCCCC1)N(Cc1cccs1)C(=O)CC1NC(=O)NC1=O (centres undefined)	none
c1ccc(C[C@H]2CNCCN2CCCCC2CCCCC2)cc1	TAAR1 ag 52.8 (no result: GPR7 antagonist) | TAAR1 ag conf 54.5 | Ga16 nonsel ag 22.1 | TAAR1 desensitize inactive | Ga16 nonsel ant 28.8
FC(F)(F)c1cc(CCN2CCNC[C@@H]2CC2CCCCC2)cc(C(F)(F)F)c1	TAAR1 ag 61.2 (no result: GPR7 antagonist) | TAAR1 ag conf 52.3 | Ga16 nonsel ag 60.4 | TAAR1 desensitize inactive | Ga16 nonsel ant 68.4
CCOc1cc(OCC)cc(C(=O)N2CCC[C@@H]2C(=O)N2CCC[C@@H]2C(=O)NCc2ccccc2Cl)c1	none (no result: DAGLB inhibitor, GPR7 antagonist)
CCN1C(=O)[C@@H]2[C@@H](c3ccc(-c4ccc(F)cc4)cc3)N3CCCC[C@@]3(C(=O)OC)[C@@H]2C1=O	none (no result: GPR7 antagonist)
